# Bioassay records (PubChem BioAssay)
# Rin1-Abl PPI inh – inhibitors of Rin1-Abl protein binding, primary screen, biochemical, TR-FRET; Tyrosine-protein kinase ABL1 (Homo sapiens) + Ras and Rab interactor 1 (Homo sapiens), …; inhibition, % at 7.35 µM; 360,000 tested, 0.4% active; AID 588664, 2011; in the data active = inhibition above about 5%, passing the limit was not always enough
# LEDGF integ inh – blockers of LEDGF/p75-dependent integrase strand transfer – biochemical, TR-FRET, high throughput, primary screen | TR-FRET IN-LEDGF/p75 DNA integration, Eu/Cy5 | inhibition, % at 3.7 µM | 370,000 tested, 0.64% active | AID 743269, 2014;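 active = inhibition above the screen-wide mean plus 3 SD, cut at about 13% in these data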;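 also: signal is the Cy5 over europium emission ratio at 671 and 618 nm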
# UHRF1 binding – UHRF1 methylated DNA binding inhibitors, primary screen, counter-screen for MBD2 inhibitor project, biochemical, TR-FRET, human UHRF1, single concentration. inhibition, % at 4.4 µM. 370,000 tested, 0.75% active. E3 ubiquitin-protein ligase UHRF1 (Homo sapiens), Q96T88. UHRF1 binding to methylated oligo. AID 687016, 2013; in the data active = inhibition above about 21%;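 also: UHRF1 SRA domain binding a hemimethylated CpG hairpin DNA probe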
# Target sequence (Q96T88 whole entry, looked up, the tested form may be a part): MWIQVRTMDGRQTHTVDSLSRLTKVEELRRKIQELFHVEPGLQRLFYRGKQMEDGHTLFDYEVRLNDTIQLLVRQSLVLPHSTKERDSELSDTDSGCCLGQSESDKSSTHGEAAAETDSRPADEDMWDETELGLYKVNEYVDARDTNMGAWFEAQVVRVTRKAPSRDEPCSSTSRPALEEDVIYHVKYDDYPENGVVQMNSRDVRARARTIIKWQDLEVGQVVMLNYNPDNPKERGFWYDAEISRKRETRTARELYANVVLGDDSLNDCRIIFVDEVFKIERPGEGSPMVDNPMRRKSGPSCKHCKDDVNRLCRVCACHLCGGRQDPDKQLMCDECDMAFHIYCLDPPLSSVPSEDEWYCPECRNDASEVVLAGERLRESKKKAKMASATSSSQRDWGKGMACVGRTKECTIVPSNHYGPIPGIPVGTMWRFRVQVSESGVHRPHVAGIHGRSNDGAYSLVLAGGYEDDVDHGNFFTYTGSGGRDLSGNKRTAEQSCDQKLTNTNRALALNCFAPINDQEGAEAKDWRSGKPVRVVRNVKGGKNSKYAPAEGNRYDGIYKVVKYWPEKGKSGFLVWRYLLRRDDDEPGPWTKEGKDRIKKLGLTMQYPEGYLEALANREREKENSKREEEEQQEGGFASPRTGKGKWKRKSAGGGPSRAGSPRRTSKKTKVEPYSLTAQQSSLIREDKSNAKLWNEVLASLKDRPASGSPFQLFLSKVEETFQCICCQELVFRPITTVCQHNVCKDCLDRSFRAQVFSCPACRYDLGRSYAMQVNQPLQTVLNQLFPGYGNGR
# TDP2 inh – human TDP2 enzyme inhibitors, primary screen, biochemical, epi absorbance, recombinant enzyme; Tyrosyl-DNA phosphodiesterase 2 (Homo sapiens), O95551; T5PNP hydrolysis, p-nitrophenol absorbance 415 nm; inhibition, % at 12.8 µM; 370,000 tested, 0.34% active;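 active = inhibition above the mean of all tested compounds plus 3 SD, set per campaign, cut at about 25% in these data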
#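 System: recombinant human TDP2 / Amount: 120 nM TDP2 per well / Also added: 5 mM T5PNP chromogenic substrate / Doses: 12.8 µM single point, 1% DMSO / Incubation: 2 h at 37 °C / Detection: p-Nitrophenol epi absorbance / Evaluation: % inhibition relative to enzyme-containing and enzyme-free wells / Repeats: singlicate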
# MBD2 DNA inh – inhibitors of MBD2 binding to methylated DNA, primary screen, biochemical, TR-FRET, DNA-binding domain, human; Methyl-CpG-binding domain protein 2 (Homo sapiens), Q9UBB5; MBD2 binding to methylated oligonucleotide; inhibition, % at 4.4 µM; 370,000 tested, 0.31% active; in the data active = inhibition above about 13%
# Hits are given with their value; i = inactive; nt = no result given. Only some compounds are listed: those with a hit (about 1.9% of all), similar ones and a draw of the others.
SMILES,Rin1-Abl PPI inh,LEDGF integ inh,UHRF1 binding,TDP2 inh,MBD2 DNA inh
Cc1cc(CN2CCCC(CO)(Cc3cccc(Cl)c3)C2)n[nH]1 (configuration not stated),i,i,24,i,i
Nc1nc2ncccc2cc1C(=O)c1c[nH]c2ccccc12,nt,i,i,i,i
O=C(CSc1ccccn1)Nc1ccc(N2CCOCC2)cc1,i,i,93,i,i
O=C(c1ccccc1)N1CCc2ccccc21,i,i,i,i,i
O=c1c2cc3cc4c(cc3nc2ncn1Cc1cccnc1)OCO4,nt,i,i,i,i
Cc1ccc(-n2nc3c(c2NC(=O)C2CC2)CS(=O)(=O)C3)cc1C,i,i,i,i,i
CN(Cc1ccccc1)C(=O)OCc1cn(Cc2cccc(F)c2F)nn1,nt,i,i,i,i
O=C(CSc1nnc(-c2ccccn2)n1-c1ccccc1)c1ccc2c(c1)OCO2,nt,i,i,i,i
COCC(C)OC(=O)/C(C#N)=C\c1coc2ccc(C)cc2c1=O (configuration not stated),i,i,45.0,i,i
COC(=O)C[C@@H]1CC[C@H]2[C@@H](COc3ccc(NC(=O)Nc4ccccc4Cl)cc3C(=O)N2C)O1,nt,i,i,i,i
Cc1ccccc1NC(=O)CNC(=O)c1ccc(C(F)(F)F)cc1,i,i,i,i,i
CCCC1C(c2ccc(OC)cc2)C(C#N)(C#N)C2(C#N)CC1(N)NC2=O (configuration not stated),i,i,i,i,i
Cc1nn(CC(=O)O)c(C)c1N,i,i,29.8,i,i
Cc1ccccc1NC(=O)COC(=O)CCc1nc2ccccc2c(=O)[nH]1,i,i,i,i,i
O=C1CC(c2ccccc2)CC(=O)C1=CN1CCCC1 (configuration not stated),i,i,68,i,i
C[C@@H]1CN([C@@H](C)CO)C(=O)CCCn2nncc2CO[C@@H]1CN(C)C(=O)Nc1ccccc1C(F)(F)F,i,i,22,i,i
Cn1c(SC/C=C/c2ccccc2)nnc1-c1cccnc1,nt,i,i,i,i
CNC(C)C(=O)NC(C(=O)N1CCCC1C(=O)Nc1cccc2ncccc12)C(C)C (configuration not stated),nt,i,i,i,i
O=C(Nc1ccc(OCc2ccccc2)cc1)c1ccccc1,i,i,65,i,i
Cc1c(NC(=O)c2ccc(Cl)nc2)cccc1-c1nc2cccnc2s1,i,i,22,i,i
Cn1nc(Cc2n[nH]c(=S)n2C)c2ccccc2c1=O,i,i,56.1,i,i
CCCC/C=C1/[C@@H](CC)N(Cc2ccc(OC)cc2OC)C2=N[C@H](c3ccccc3)CC(=O)N21,nt,i,i,i,i
Cc1cc(C)n2nc(SCCC(=O)NCc3ccccc3)nc2n1,i,i,36,i,i
Fc1ccc(CNC(=S)NCc2cccc(Cl)c2)cc1,i,i,30,i,i
Cc1ccc(S(=O)(=O)N2C[C@]3(O)C[C@@H]4C(=O)N(c5ccccc5)C(=O)[C@@H]4C[C@]3(OC(=O)NCc3ccccc3)C2)cc1,i,i,22.6,i,i
SMILES,Rin1-Abl PPI inh,LEDGF integ inh,UHRF1 binding,TDP2 inh,MBD2 DNA inh
COC(=O)[C@]12C[C@H](CC(=O)N3CCN(C(=O)c4ccco4)CC3)C(=O)N(Cc3cccc4ccccc34)C1=C[C@H](C(C)C)O[C@@H]2C1CC1,nt,i,i,i,i
Cc1cccc(N2CCN(c3ccc4cc(S(=O)(=O)N5CCCCC5)ccc4n3)CC2)c1C,i,i,22.9,i,i
CCOC(=O)c1sc2nc(-c3ccco3)c3c(c2c1N)CC(C)(C)OC3,i,42,i,i,i
Cc1nc2sc(C(=O)O)c(N)c2c2c1COC(C)(C)C2,i,i,i,i,i
COc1cccc2c1[C@H](/C=C/c1ccccc1)[C@@H]([C@H](O)CO)OC2,nt,i,i,i,i
CN(C)C(=O)[C@H]1C[C@H]1[C@@H](O)[C@H](CO)NC(=O)[C@H](Cc1ccccc1)NC(=O)OC(C)(C)C,i,i,28,i,i
O=C(c1ccc(=O)oc1)N1CCCc2ccccc21,i,21.5,i,i,i
COc1ccc(OC)c(S(=O)(=O)N2CCC(C(=O)N3CCN(C4CCCCC4)CC3)CC2)c1,nt,i,i,i,i
COc1ccccc1Cc1c(-c2ccc(C)cc2)nc2c(C)cc(Br)cn12,i,i,i,i,i
CCN(CC)CCCNC(=O)c1cn(C(C)c2ccccc2)nn1 (configuration not stated),nt,i,i,i,i
O=C(CN1C(=O)/C(=C\c2ccco2)SC1=S)Nc1ccc(O)cc1C(=O)O,i,63,87,i,27
O=S1(=O)c2ccc(N3CC[C@@H](O)C3)cc2O[C@H]2CCN1C2,nt,i,i,i,i
Nn1c(SCC(=O)Nc2cccc3ccccc23)nnc1-c1cc(-c2ccc(Cl)cc2)n[nH]1,nt,i,i,i,i
CC1(OC(=O)CCc2ccccc2)C(=O)C=C2C=C(c3ccc(C#N)cc3)N(Cc3ccco3)C=C2C1=O (configuration not stated),i,17.1,i,i,i
CC(C)NC(=O)N[C@H]1C[C@@H]2O[C@@H](CO)CC[C@@H]2O[C@@H]1CCc1ccc(-c2ccc(F)cc2)cc1,nt,i,i,i,i
O=C(c1coc2ccc(O)cc12)C1CC1,i,i,21.3,i,i
COc1ccc(S(=O)(=O)N2CCSC2c2ccccc2)cc1 (configuration not stated),i,i,69.1,i,i
COc1cccc(-c2ccc3c(c2)O[C@@H](CN(C)C(=O)C2CCOCC2)[C@H](C)CN([C@H](C)CO)S3(=O)=O)c1,i,i,22,i,i
CN(C)CCNC(=O)CN1C(=O)CSc2ccc(S(=O)(=O)N3CCCCC3)cc21,i,i,i,i,i
O=C1/C(=C/c2cccnc2)CC/C1=C\c1cccnc1,i,i,40,i,i
COc1cc(C2C(C(=O)c3ccco3)=C(O)C(=O)N2CC2CCCO2)ccc1O (configuration not stated),i,i,i,i,i
COc1ccc2c(c1)CCc1sc(NC(=O)c3ccco3)nc1-2,i,nt,nt,nt,nt
O=C1CCC[C@H]2CC3(CC[C@]24CCCN14)OCCO3,nt,i,i,i,i
O=C(NN=C1CCN(Cc2ccccc2)CC1)C(O)c1ccccc1 (configuration not stated),i,i,49,i,i
C[C@H]1CN([C@@H](C)CO)C(=O)CCCn2nncc2CO[C@@H]1CN(C)Cc1ccccc1,i,i,35,i,i
